Assay results gathered from unrelated publications.
Each line is one published result; the experiments were not run side by side.
Target: Cytochrome P450 1A2 (CYP1A2, Homo sapiens, UniProt P05177)
Observed: enzyme activity
Action: inhibitor

| Compound | test | system | conditions | quantity | value |
| --- | --- | --- | --- | --- | --- |
| CCn1c(C(=O)N(C2CC2)C2CC2)cc2c3c(ncn3C)c(Nc3cc(C)n(C)n3)nc21 |  | human, liver microsomes |  | Ki | 0.6 µM |
| C#Cc1cccc2oc(-c3ccccc3)cc(=O)c12 |  |  | 6 min, pH 7.6 | Ki | 0.81 µM |
| N#Cc1ccnc(Oc2nn([C@H]3C[C@H](F)C3)c3ncnc(N)c23)c1 |  | human, liver microsomes | 10 min | IC50 | 20.8 µM |
| CC1=CC(=O)C(C(C)C)=CC1=O | fluorescence |  | pH 7.4 | IC50 | 557 µM |
| C#Cc1ccc2c(=O)cc(-c3ccccc3)oc2c1 |  |  | 6 min, pH 7.6 | Ki | 0.52 µM |
| CCCN(CCC)CCc1cccc2c1CC(=O)N2 | fluorescence |  |  | IC50 | 540 µM |
| COc1ccc2c(Cc3ccccc3F)c3[n+](cc2c1OC)CCc1cc2c(cc1-3)OCO2 |  |  |  | IC50 | > 10 µM |
| Cc1cc2c(F)c(Oc3ncnn4cc(OC[C@@H](C)O)c(C)c34)ccc2[nH]1 | fluorescence |  | 15 min | IC50 | 44.5 µM |
| CCCCCNC(=N)N/N=C/c1c[nH]c2ccc(OC)cc12 | fluorescence |  |  | IC50 | 347 µM |
| Cc1ccc2nc(-c3ccccc3)c(CNc3ccc(F)cc3)n2c1 |  |  |  | IC50 | 1.8 µM |
| C=CC(=O)Nc1cc(Nc2nccc(Nc3cc(Cl)c(F)cc3C(C)(C)O)n2)c(OC)cc1N1CC[C@@H](N(C)C)C1 |  | human, liver microsomes |  | IC50 | > 30 µM |
| COc1ccc2[nH]c([S+]([O-])Cc3ncc(C)c(OC)c3C)nc2c1 (stereo not drawn) | fluorescence |  |  | IC50 | 112 µM |
